# Screening results from PubChem BioAssay.
# SR-BI DiI inh – blocks mouse SR-BI lipid uptake from DiI-HDL | AID 488896 | actives 0.96% (n = 320,000) | ldlA[mSR-BI] CHO cells, DiI-HDL uptake fluorescence, 3 h | inhibition, % at 12.5 µM | Q61009;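 active = mean replicate inhibition of at least 70% and a set share of replicates each scoring 70 or more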;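 note: 0% = median of neutral control wells and 100% = median of positive control wells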
# SMARCA2 activ – SMARCA2 function activation, primary screen. activation, % at 9.1 µM. MG213 cells, MMTV-luciferase reporter, dexamethasone, overnight. actives 1% (n = 370,000); in the data active = activation above about 7.8%;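 note: 0% = vehicle wells and 100% = reference activator wells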
# SR-BI DiI-HDL act – activators of SR-BI mediated HDL lipid uptake | actives 0.096% (n = 320,000) | activation, % at 12.5 µM | CHO ldlA[mSR-BI] cells, DiI-HDL uptake fluorescence, 3 h; 100 = double the neutral-control signal | AID 504775;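 active = mean replicate activation of at least 60% and every replicate at or above 60%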;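 note: 0% = median plate neutral-control signal and 100% = twice that signal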
#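 Assay system: CHO ldlA[mSR-BI] cells, LDL receptor-null, SR-BI overexpressing; medium: Ham's F12 with 0.5% BSA, HEPES 25 mM, pH 7.4; also added: DiI-HDL 10 µg/mL; timing: 3 h uptake period with compound, 37 °C; signal: DiI fluorescence, bottom read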
# AHR activator – human AHR activation; AHR-responsive luciferase reporter cells, luminescence; activation, % at 5 µM; actives 2.5% (n = 320,000); in the data active = activation above about 47%;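 note: 0% = vehicle wells and 100% = reference agonist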
# Target sequence (P35869 whole entry, looked up): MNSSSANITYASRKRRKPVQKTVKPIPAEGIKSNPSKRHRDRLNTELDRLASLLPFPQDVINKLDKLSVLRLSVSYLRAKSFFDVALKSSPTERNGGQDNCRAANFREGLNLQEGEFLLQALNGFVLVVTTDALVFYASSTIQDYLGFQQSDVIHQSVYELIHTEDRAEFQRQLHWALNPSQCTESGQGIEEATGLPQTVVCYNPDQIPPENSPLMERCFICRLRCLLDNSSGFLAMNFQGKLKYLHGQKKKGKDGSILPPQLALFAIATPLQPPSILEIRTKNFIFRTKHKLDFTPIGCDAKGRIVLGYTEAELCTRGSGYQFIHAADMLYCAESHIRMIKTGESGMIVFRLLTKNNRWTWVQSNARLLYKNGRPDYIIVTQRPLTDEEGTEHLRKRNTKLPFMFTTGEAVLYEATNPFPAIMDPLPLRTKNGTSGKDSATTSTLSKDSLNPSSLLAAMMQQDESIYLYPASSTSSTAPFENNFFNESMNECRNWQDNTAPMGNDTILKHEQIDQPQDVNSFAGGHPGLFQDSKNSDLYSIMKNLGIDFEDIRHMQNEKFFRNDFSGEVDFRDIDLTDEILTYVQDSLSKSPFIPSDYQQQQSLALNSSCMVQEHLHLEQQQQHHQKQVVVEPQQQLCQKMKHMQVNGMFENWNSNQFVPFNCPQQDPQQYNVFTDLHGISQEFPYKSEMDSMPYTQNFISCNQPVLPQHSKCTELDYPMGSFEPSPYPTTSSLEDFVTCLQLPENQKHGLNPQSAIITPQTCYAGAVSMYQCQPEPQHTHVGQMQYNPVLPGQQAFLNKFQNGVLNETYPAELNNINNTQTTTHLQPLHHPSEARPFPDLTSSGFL
# CR mimetic SO – caloric restriction mimetics inhibiting age-related superoxide in yeast; actives 0.18% (n = 330,000); superoxide response (% of plate mean), % at 10 µM; S. cerevisiae aged cells, superoxide DHE fluorescence; active compounds read low;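 active = superoxide response under a set limit, about three screen SD below normal, cut at about 65% in these data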;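 note: yeast aged for seven days with compound at 30 °C before DHE staining; 100% = average MFI of all compound-treated wells on the plate with controls excluded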
# Hep lipid drop – modulators of hepatic lipid droplet formation; AML12 mouse hepatocytes, oleate lipid droplets, BODIPY imaging; AID 1656; actives 0.4% (n = 240,000); inhibition, % at 6.5 µM;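 active = lipid droplet intensity inhibited by at least 50%, with more than 500 cells counted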
#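 Test system: AML12 mouse liver cells; schedule: overnight exposure; technique: high-content imaging of BODIPY-stained droplets and DAPI nuclei; read-out: % inhibition of corrected integrated BODIPY droplet signal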
# * hit, by the source's call; / = not tested or not shown. The list is not random: actives were taken first. Their share in the collection is about 4.3%.
SMILES,SR-BI DiI inh,SMARCA2 activ,SR-BI DiI-HDL act,AHR activator,CR mimetic SO,Hep lipid drop
COC(=O)[C@]12C[C@H](CC(=O)NCCCCc3ccccc3)C(=O)N(CCC3=CCCCC3)C1=C[C@H](C(C)(C)C)O[C@@H]2C,/,-6,/,/,/,/
CC(C)(C)NC(=O)c1cc(-c2ccc3c(c2)OCO3)nc2ccccc12,52,-1,-52,70*,88,-2
Cc1ccc2nc(-c3ccc(CN4CCC5(CC4)CNc4ccccc45)cc3)c(-c3ccccc3)nc2c1,/,7,/,/,/,/
CCOc1ccccc1/C=C(/NC(=O)c1ccccc1)C(=O)NCC(=O)O,-19,-2,19,18,103,52*
CCCN(CCC)c1nc(N)nc(-c2cc(Cl)ccc2OC)n1,82*,2,-82,20,98,-13
Cc1ccc(C(=O)CSc2nsc(C)c2C#N)cc1,12,6,-12,-5,109,-5
CNc1nc(-c2ccc3c(c2)CCN3C(=O)CC(C)(C)C)c(C)s1,73*,3,-73,1,101,17
Cc1ccsc1C(=O)Nc1ccc(O)c(-c2nc3ccccc3s2)c1,11,3,-11,46,104,-4
COc1ccc(Cl)c2c1[nH]c1nc(SCc3ccccn3)nnc12,30,6,-30,59*,90,10
COC(=O)[C@]12C[C@H](CC(=O)N3CCN(C(=O)C4CC4)CC3)C(=O)N(Cc3ccc(Cl)cc3Cl)C1=C[C@H](C1CCCC1)O[C@@H]2C,/,-3,/,/,/,/
COC(=O)c1cccc(Cn2ccc3ccc(-c4ccc5ccn(C(=O)c6cccc(OC)c6)c5c4)cc32)c1,/,-1,/,/,/,/
CC(Sc1nnc(NC2CC2)s1)C(=O)Nc1ccc(S(N)(=O)=O)cc1 (configuration not stated),-21,-1,21,1,108,/
O=C(Nc1cccc(NC(=O)c2ccco2)c1)c1ccc([N+](=O)[O-])cc1,82*,3,-82,3,84,0
Nc1ccc(-c2nc(-c3ccccc3)nc3ccccc23)cc1,72*,-2,-72,8,87,11
Cc1cc(C(=O)Nc2sc3c(c2C#N)CCC(C)C3)cs1 (configuration not stated),75*,4,-75,14,96,-2
Cn1cnc([N+](=O)[O-])c1S(=O)(=O)Nc1ccccc1,-45,3,45,/,/,/
CCOC(=O)Nc1cc(C(=O)OCC)c(C)nc1C,-10,1,10,1,108,/
C[C@H]1CN([C@@H](C)CO)C(=O)Cc2cc(NC(=O)CCC(F)(F)F)ccc2O[C@H]1CN(C)Cc1ccc(-c2ccccc2)cc1,-154,2,154*,1,103,/
Cc1ccc(S(=O)(=O)N2CCN(C(=O)c3cccn3C)CC2)cc1,/,-4,/,/,/,/
CC(=O)Nc1ccc(-c2cc(-c3ccccc3)nc(-c3ccccc3)n2)cc1,45,-2,-45,9,94,11
O=C(CC12CC3CC(CC(C3)C1)C2)NCc1ccc(F)cc1,83*,-1,-83,0,103,-2
CCc1ccc(CCNC(=O)OCCCN2CCC3(CCC(C)CC3)C2=O)cc1 (configuration not stated),/,-5,/,/,/,/
Cc1cc(=O)oc2ccc(OCC(=O)N3CCc4ccccc43)cc12,78*,-3,-78,21,97,/
O=C(CSc1nnc(SCc2cccc3ccccc23)s1)Nc1ccc(Oc2ccccc2)cc1,/,-7,/,/,/,/
N#Cc1ccc(S(=O)(=O)N2CCCc3nc(-c4ccccc4)ccc32)cc1,/,-1,/,/,/,/
SMILES,SR-BI DiI inh,SMARCA2 activ,SR-BI DiI-HDL act,AHR activator,CR mimetic SO,Hep lipid drop
Cc1noc(C)c1COc1ccc(C(=O)OCC(=O)c2ccc3c(c2)OCCO3)cc1,43,-4,-43,2,99,12
Cc1ccc(NCC(=O)N/N=C/c2cccc(Br)c2)cc1,-2,-4,2,70*,90,5
CCN(CC)C(=O)CC[C@H]1CC[C@]2(CCCN(C(=O)c3ccc4ccccc4n3)C2)O1,/,-4,/,/,/,/
COC(=O)[C@]12C[C@H](CC(=O)NCCC(C)C)C(=O)N(Cc3ccc4c(c3)OCO4)C1=C[C@H](COCc1ccccc1)O[C@@H]2C,/,-4,/,/,/,/
NC(=S)N/N=C/c1ccc(-c2cc(Cl)cc(Cl)c2)o1,78*,-2,-78,17,120,23
COc1cc(Nc2nc(-c3ccccc3)c3cc(C)ccc3n2)cc(OC)c1OC,72*,-4,-72,18,112,/
CC(=O)Nc1ccc(Nc2nc(-c3sc(NC(C)=O)nc3C)cs2)cc1,48,-2,-48,-8,102,1
CC(C)Cn1c(/C=N/Nc2nc3ccccc3[nH]2)nc2ccccc21,7,-3,-7,/,/,-1
COc1ccc(NC(=O)CSc2nnc(Cn3cnc([N+](=O)[O-])n3)n2C)cc1,-12,11*,12,1,109,17
O=C(Nc1nc(-c2ccc(Cl)cc2Cl)cs1)c1ccc(OCC2CCCO2)cc1 (configuration not stated),-8,-4,8,-1,82,77*
CS(=O)(=O)N1CCn2c1nc1ccccc12,2,1,-2,0,89,29
c1ccc(C2Oc3ccccc3C3CC(c4cccs4)=NN32)cc1 (configuration not stated),5,-1,-5,48*,109,-3
Cc1ccc(-c2nc(Nc3ccc(N4CCOCC4)cc3)c3ccccc3n2)cc1,64,4,-64,70*,79,28
CCOC(=O)c1sc(NCc2ccco2)c(-c2nc3ccccc3s2)c1N,88*,5,-88,62*,98,/
CCCCCC(=O)Nc1nc(C)c(-c2csc(Nc3cc(Cl)ccc3OC)n2)s1,79*,1,-79,50*,104,/
CCc1nnc(NC(=O)c2cccnc2SC)s1,-18,-3,18,51*,88,0
CCC(CC)C(=O)Nc1cccc(/C(C)=N\NC(=O)c2ccc(C)s2)c1,16,0,-16,6,91,/
COc1ccc(NC(=O)Nc2cc(C)ccc2F)cc1OC,33,-1,-33,52*,90,-28
Cc1nn(-c2cccc(C(F)(F)F)c2)c(=O)c2ccccc12,20,2,-20,50*,102,-2
O=c1[nH]c(/C=C/c2ccc(OC(F)F)cc2)nc2c1cnn2-c1ccccc1,-13,-1,13,75*,102,16
CCCOc1ccc(NC(=O)C2CC(=O)N(C)C(=Nc3cccc(OC)c3)S2)cc1 (configuration not stated),-3,-1,3,6,91,-3
CN1CCc2c(sc(/N=C/c3c[nH]c4ccccc34)c2C#N)C1,/,4,/,48*,104,-3
CC(C)CNC(=O)c1cccc(NC(=O)c2ccc3c(c2)C(=O)N(C)C3=O)c1,81*,-1,-81,-1,105,-10
O=c1c2[nH]c3ccccc3c2ncn1CCN1CCCCC1,23,-3,-23,72*,99,/
COc1cccc(NC(=O)c2oc3ccccc3c2NC(=O)c2ccc3c(c2)OCO3)c1,45,2,-45,-6,113,/
COc1cc(NC(=O)c2ccco2)c(OC)cc1NC(=O)c1cc(OC)c(OC)c(OC)c1,79*,-2,-79,8,95,-1
COc1cc(NC(=O)c2ccccc2Cl)ccc1NC(=O)c1ccco1,81*,5,-81,15,103,/
